Measured values taken from ChEMBL document CHEMBL1136172, “Pyrrolo[2,3-h]quinolinones: synthesis and photochemotherapic activity” (Bioorg Med Chem Lett, 2003).

Assays:
Type in all cases: functional, cell-based
Conditions in all cases: HT-1080, light or radiation study
HT-1080 [1] = experiment: Inhibition of cell growth after irradiation at UVA dose of 6.5 J/cmE-2 in HT1080 human fibrosarcoma cell line
How it was run: (§1)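 HT-1080 cells from exponential culture seeded at 5×10⁴ cells/mL in DMEM with 10% FBS and penicillin/streptomycin, and allowed to adhere 18 h. Drug was dissolved in DMSO, diluted in HBSS pH 7.2 and incubated 30 min at 37 °C, 5% CO2. Cells were irradiated with lamps emitting mainly at 365 nm, then given medium for 72 h. Read-out was MTT versus untreated controls, with IC50 by linear regression from three experiments.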

HT-1080 [2] = experiment: Inhibition of cell growth after irradiation at UVA dose of 3.2 J/cmE-2 in HT1080 human fibrosarcoma cell line; how it was run: as §1
HT-1080 [3] = experiment: Inhibition of cell growth after irradiation at UVA dose of 2.6 J/cmE-2 in HT1080 human fibrosarcoma cell line; how it was run: as §1

Row | SMILES | IC50 (HT-1080 [1]) [µM] | IC50 (HT-1080 [2]) [µM] | IC50 (HT-1080 [3]) [µM]
1 | Cc1cc2c(n1C)CCc1cc(S(=O)(=O)c3ccccc3)c(O)nc1-2 | 16.4 | > 20 | > 20
2 | Cc1cc2c(n1C)CCc1cc(C(=O)c3ccccc3)c(O)nc1-2 | > 20 | > 20 | > 20
3 | Cc1cc2c(n1-c1ccccc1)CCc1cc(S(=O)(=O)c3ccccc3)c(O)nc1-2 | 0.4 | 2.3 | 3.6
4 | Cc1cc2c(n1-c1ccccc1)CCc1cc(C#N)c(O)nc1-2 | 11.1 | 13.1 | > 20
5 | O=c1ccc2ccc3occc3c2o1 [ANGELICIN] | 2.5 | 2.6 | 15.7
6 | COc1c2ccoc2cc2oc(=O)ccc12 [BERGAPTEN] | 0.9 | 1.8 | 8.5
7 | COc1c2occc2cc2ccc(=O)oc12 [METHOXSALEN] | 1.5 | 2.1 | 7.8

Next, values leading:

Row | IC50 (HT-1080 [1]) [µM] | IC50 (HT-1080 [2]) [µM] | IC50 (HT-1080 [3]) [µM] | SMILES
8 | 1.7 | 4.6 | 6.6 | Cc1cc2c(n1-c1ccccc1)CCc1cc(C(=O)c3ccccc3)c(O)nc1-2
9 | 1.9 | 9 | 14.7 | Cc1cc2c(n1Cc1ccccc1)CCc1cc(C(=O)c3ccccc3)c(O)nc1-2
10 | 1.8 | 15.1 | > 20 | Cc1cc2c(n1Cc1ccccc1)CCc1cc(S(=O)(=O)c3ccccc3)c(O)nc1-2
